In brackets after ≈: the same amount, converted by molar mass. Activity calls are given as the source filed them. No cut-off for these calls is given here.
Assays:
Staphylococcus aureus [1] = experiment: Antibacterial activity against methicillin-resistant Staphylococcus aureus isolate CBD 635 at 50 ug per disc by Kirby-Bauer disc diffusion assay; format: functional; conditions: read-out: DIZ
Outline: (§1)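 Kirby-Bauer disk diffusion with 50 µg compound per 6 mm paper disk. Organisms were grown and plated by an earlier method. The zone-of-inhibition diameter was recorded to the nearest mm and averaged over three independent experiments. No zone was reported as 6 mm, the disk diameter.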

Staphylococcus aureus [2] = experiment: Antibacterial activity against methicillin-resistant Staphylococcus aureus isolate CBD 635; format: functional
Outline: (§2)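 MIC against S. aureus strains was run by an earlier published procedure, tested in triplicate. Values were averaged and expressed as µg/ml of compound.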

Staphylococcus aureus [3] = experiment: Antibacterial activity against methicillin-susceptible Staphylococcus aureus SH1000; format: functional
Outline: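 MIC in µg/ml, tested in triplicate and averaged, with ciprofloxacin as positive control.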

Staphylococcus aureus [4] = experiment: Antibacterial activity against methicillin-resistant Staphylococcus aureus ATCC 43300; format: functional; outline: as §2
Bacillus anthracis = experiment: Antibacterial activity against Bacillus anthracis sterne at 50 ug per disc by Kirby-Bauer disc diffusion assay; format: functional; conditions: read-out: DIZ; outline: as §1
Enterococcus faecalis = experiment: Antibacterial activity against Enterococcus faecalis DS16 at 50 ug per disc by Kirby-Bauer disc diffusion assay; format: functional; conditions: read-out: DIZ
Outline: (§3)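 Disks carried 50 µg of compound. Zone diameter was measured to the nearest mm and averaged over three independent experiments. A value of 6 mm, the disk diameter, was recorded where no inhibition was seen.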

[5] = Antibacterial activity against Bartonella henselae ATCC 49882 at 20 ug per disc after 7 days by Kirby-Bauer disc diffusion assay; format: functional, Bartonella henselae str. Houston-1; conditions: ATCC 49882, 168 h, read-out: DIZ
Outline: (§4)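 Each paper disk was loaded with 20 µl of a 1 mg/ml solution, dried for 20 min and stored desiccated at 4 °C. Growth from 4-day plates was suspended in heart infusion broth to McFarland 2.0 and swabbed onto chocolate agar (heart infusion agar base with 5% bovine hemoglobin). Plates were incubated 1 week at 37 °C in 5% CO2. Zone diameter was read to the nearest mm, in triplicate and averaged.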

Bartonella quintana = experiment: Antibacterial activity against Bartonella quintana ATCC VR358 at 20 ug per disc after 7 days by Kirby-Bauer disc diffusion assay; format: functional; conditions: ATCC VR358, 168 h, read-out: DIZ; outline: as §4
Bartonella elizabethae = experiment: Antibacterial activity against Bartonella elizabethae F9251 at 20 ug per disc after 7 days by Kirby-Bauer disc diffusion assay; format: functional; conditions: F9251, 168 h, read-out: DIZ; outline: as §4
Bartonella vinsonii = experiment: Antibacterial activity against Bartonella vinsonii ATCC VR152 at 20 ug per disc after 7 days by Kirby-Bauer disc diffusion assay; format: functional; conditions: ATCC VR152, 168 h, read-out: DIZ; outline: as §4
[6] = Antibacterial activity against Bartonella henselae ATCC 49882 after 7 days by agar dilution method; format: functional, Bartonella henselae str. Houston-1; conditions: ATCC 49882, 168 h
Outline: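 Agar dilution on chocolate agar containing compound at 10.0, 1.0 and 0.1 µg/ml, with 2-fold steps at and below 1.0 µg/ml for compounds active there. Controls were DMSO-only and drug-free plates. 25 µl of a McFarland 2.0 suspension in heart infusion broth was spotted and incubated 7 days at 37 °C in 5% CO2. Growth was scored +/− on duplicate plates; triplicate results were averaged.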

[7] = Antibacterial activity against Bartonella henselae Houston-1 infected in human HMEC1 cells assessed as intracellular bacterial load at 1 ug/mL incubated for 96 hrs followed by compound washout measured after 7 days relative to control; format: functional, Bartonella henselae str. Houston-1
Outline: (§5)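 HMEC-1 cells grown in MCDB131 with 10% FBS, EGF and hydrocortisone were infected with B. henselae Houston-1 at MOI 100 for 4 h. Extracellular bacteria were killed with gentamicin (200 µg/ml, 1 h), then compound was added at 0.1 or 1.0 µg/ml for 96 h. After washing, cells were lysed with 0.1% saponin and lysates plated on chocolate agar for 7 days. CFU are given as a percentage of the media-only control.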

[8] = Antibacterial activity against Bartonella henselae Houston-1 infected in human HMEC1 cells assessed as intracellular bacterial load at 0.1 ug/mL incubated for 96 hrs followed by compound washout measured after 7 days relative to control; format: functional, Bartonella henselae str. Houston-1; outline: as §5
Escherichia coli [9] = experiment: Antibacterial activity against Escherichia coli DH5alpha at 50 ug per disc by Kirby-Bauer disc diffusion assay; format: functional; conditions: DH5[alpha], read-out: DIZ; outline: as §3
Staphylococcus aureus [10] = experiment: Antibacterial activity against methicillin-susceptible Staphylococcus aureus SH1000 at MIC by serial dilution method; format: functional
Outline: (§6)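 Tryptic soy agar contained compound at 1x, 1.5x, 2.0x or 2.5x the measured MSSA MIC. Cells from 1 ml of an overnight MSSA broth culture were pelleted, resuspended in 100 µl TSB and spread with glass beads. Inoculum cfu was counted by serial dilution onto drug-free agar. Total colonies from at least 3 replicates are reported; frequency is colonies divided by total inoculum.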

Staphylococcus aureus [11] = experiment: Antibacterial activity against methicillin-susceptible Staphylococcus aureus SH1000 at 1.5 fold MIC by serial dilution method; format: functional; outline: as §6
Staphylococcus aureus [12] = experiment: Antibacterial activity against methicillin-susceptible Staphylococcus aureus SH1000 at 2 fold MIC by serial dilution method; format: functional; outline: as §6
Staphylococcus aureus [13] = experiment: Antibacterial activity against methicillin-susceptible Staphylococcus aureus SH1000 at 2.5 fold MIC by serial dilution method; format: functional; outline: as §6
Escherichia coli [14] = experiment: Inhibition of Escherichia coli DNA gyrase-mediated formation of supercoiled form of pUC19 at 1 to 100 ug/mL by gel electrophoresis
Outline: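 Relaxed circular pUC19 was incubated with purified E. coli DNA gyrase and compound for 1 h at 37 °C. Relaxed and supercoiled DNA were resolved and quantified by gel electrophoresis.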

Row | SMILES | zone of inhibition at 50 µg/disc (Staphylococcus aureus [1]) | MIC (Staphylococcus aureus [2]) | MIC (Staphylococcus aureus [3]) | MIC (Staphylococcus aureus [4]) | zone of inhibition at 50 µg/disc (Bacillus anthracis) | zone of inhibition at 50 µg/disc (Enterococcus faecalis) | zone of inhibition at 20 µg/disc [5] | zone of inhibition at 20 µg/disc (Bartonella quintana) | zone of inhibition at 20 µg/disc (Bartonella elizabethae) | zone of inhibition at 20 µg/disc (Bartonella vinsonii) | MIC [6] | Activity [7] | Activity [8] | zone of inhibition at 50 µg/disc (Escherichia coli [9]) | CFU/ml (Staphylococcus aureus [11]) | CFU/ml (Staphylococcus aureus [12]) | CFU/ml (Staphylococcus aureus [13]) | Activity (Staphylococcus aureus [10]) | also measured
1 | CC(C)CC(=O)N1CCN(c2cc3c(cc2F)c(=O)c(C(=O)O)cn3C2CC2)CC1 | 28 mm | > 100 µg/mL | > 100 µg/mL | > 100 µg/mL | 70 mm | 32 mm | 62 mm | 36 mm | 37 mm | 40 mm | 0.2 µg/mL (≈ 0.481 µM) | <=10% | 32% | 36 mm | – | – | – | – | –
2 | CC(=O)N1CCN(c2cc3c(cc2F)c(=O)c(C(=O)O)cn3C2CC2)CC1 | 24 mm | > 100 µg/mL | 10 µg/mL (≈ 26.8 µM) | 10 µg/mL (≈ 26.8 µM) | 89 mm | 48 mm | 52 mm | 6 mm | 58 mm | – | – | <=10% | 54% | 60 mm | 41 | 101 | 0 | – | CFU/ml (Staphylococcus aureus [10]): 90; gyrase inhibition (active/inactive) (Escherichia coli [14]): Active
3 | CCCC(C)C(=O)N1CCN(c2cc3c(cc2F)c(=O)c(C(=O)O)cn3C2CC2)CC1 (configuration not stated) | 33 mm | > 100 µg/mL | 10 µg/mL (≈ 23.3 µM) | 1 µg/mL (≈ 2.33 µM) | 67 mm | 33 mm | 37 mm | 24 mm | 32 mm | 30 mm | 0.8 µg/mL (≈ 1.86 µM) | – | – | 33 mm | 7 | 4 | 0 | inactive | –
4 | CCCCCCCCCC(=O)N1CCN(c2cc3c(cc2F)c(=O)c(C(=O)O)cn3C2CC2)CC1 | 34 mm | > 100 µg/mL | 10 µg/mL (≈ 20.6 µM) | 10 µg/mL (≈ 20.6 µM) | 6 mm | 6 mm | 10 mm | 11 mm | 9 mm | 9 mm | 5 µg/mL (≈ 10.3 µM) | – | – | 6 mm | – | – | – | inactive | Activity (Staphylococcus aureus [11]): inactive; Activity (Staphylococcus aureus [12]): inactive; Activity (Staphylococcus aureus [13]): inactive
5 | CCC(C)(C)C(=O)N1CCN(c2cc3c(cc2F)c(=O)c(C(=O)O)cn3C2CC2)CC1 | 31 mm | > 100 µg/mL | 5 µg/mL (≈ 11.6 µM) | 1 µg/mL (≈ 2.33 µM) | 57 mm | 45 mm | 41 mm | 27 mm | 32 mm | 33 mm | 0.5 µg/mL (≈ 1.16 µM) | <=10% | 54% | 38 mm | – | – | – | – | –

Reference: ChEMBL document CHEMBL2150951, “Studies on the antimicrobial properties of N-acylated ciprofloxacins” (2012)
